Test [1] relates to CAL-27. Put plainly: Potentiation of cisplatin-induced apoptosis in human CAL27 cells at 0.5 uM preincubated for 48 hrs followed by cisplatin treatment for 6 hrs measured after 24 hrs by propidium iodide dye-based flow cytometry (reference value: 21.8%). In kind it is functional. For orientation: A flow cytometer gives signals particle by particle.
Test [2] deals with CAL-27. Put plainly: Potentiation of 0.316 uM cisplatin-induced cytotoxicity against human CAL27 cells assessed as decrease in cell viability by measuring combination index at 1000 uM preincubated for 48 hrs followed by cisplatin treatment measured after 72 hrs by MTT assay. The conditions noted are these: in the assay text read “at 1000 nM” for “at 1000 uM”. The format is functional. A digest of the protocol:
(§1)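 Cal27 and cisplatin-resistant Cal27CisR cells were preincubated with the HDAC inhibitor for 48 h, then given cisplatin in combination. Viability was read by MTT after 72 h. The combination index was computed by the Chou–Talalay method: CI > 1 is antagonism, CI = 1 is additive, and CI < 0.9 is synergism. Points with fraction affected below 0.20 were flagged.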
(In general: Tetrazolium dyes change colour on reduction, which living cells bring about.)

Test [3] has as its system CAL-27. As to the kind of experiment: Potentiation of 0.5 uM cisplatin-induced cytotoxicity against human CAL27 cells assessed as decrease in cell viability by measuring combination index at 900 uM preincubated for 48 hrs followed by cisplatin treatment measured after 72 hrs by MTT assay. The format is functional. Put shortly: as §1
The test system of test [4] is CAL-27. Put plainly: Potentiation of 0.5 uM cisplatin-induced cytotoxicity against human CAL27 cells assessed as decrease in cell viability by measuring combination index at 1000 uM preincubated for 48 hrs followed by cisplatin treatment measured after 72 hrs by MTT assay. In kind it is functional. Put shortly:
as §1

Test [5] relates to CAL-27. Put plainly: Potentiation of 0.5 uM cisplatin-induced cytotoxicity against human CAL27 cells assessed as decrease in cell viability by measuring combination index at 1500 uM preincubated for 48 hrs followed by cisplatin treatment measured after 72 hrs by MTT assay. The format is functional. A digest of the protocol: as §1
Test [6] relates to CAL-27. As to the kind of experiment: Potentiation of 0.5 uM cisplatin-induced cytotoxicity against human CAL27 cells assessed as decrease in cell viability by measuring combination index at 2000 uM preincubated for 48 hrs followed by cisplatin treatment measured after 72 hrs by MTT assay. The format is functional. Put shortly: as §1
In test [7] the test system is CAL-27. Put plainly: Potentiation of 1 uM cisplatin-induced cytotoxicity against human CAL27 cells assessed as decrease in cell viability by measuring combination index at 2000 uM preincubated for 48 hrs followed by cisplatin treatment measured after 72 hrs by MTT assay. The format is functional. The conditions noted are these: in the assay text read “at 2000 nM” for “at 2000 uM”. A digest of the protocol:
as §1

Test [8] deals with CAL-27. Put plainly: Potentiation of 2 uM cisplatin-induced cytotoxicity against human CAL27 cells assessed as decrease in cell viability by measuring combination index at 900 uM preincubated for 48 hrs followed by cisplatin treatment measured after 72 hrs by MTT assay. In kind it is functional. The conditions noted are these: in the assay text read “at 900 nM” for “at 900 uM”. A digest of the protocol:
(§2)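 HDAC inhibitor was added 48 h before cisplatin, then cells were exposed to cisplatin for 72 h and viability was read by MTT assay. Combination index was computed by the Chou–Talalay method: CI > 1 is antagonism, CI = 1 additive, CI < 0.9 synergism. Points with fraction affected below 0.20 were flagged.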

The subject of test [9] is CAL-27. Put plainly: Potentiation of 2 uM cisplatin-induced cytotoxicity against human CAL27 cells assessed as decrease in cell viability by measuring combination index at 1500 uM preincubated for 48 hrs followed by cisplatin treatment measured after 72 hrs by MTT assay. The conditions noted are these: in the assay text read “at 1500 nM” for “at 1500 uM”. The format is functional. Put shortly: as §2

The subject of test [10] is CAL-27. As to the kind of experiment: Potentiation of 5 uM cisplatin-induced cytotoxicity against human CAL27 cells assessed as decrease in cell viability by measuring combination index at 900 uM preincubated for 48 hrs followed by cisplatin treatment measured after 72 hrs by MTT assay. In kind it is functional. The following applies: in the assay text read “at 900 nM” for “at 900 uM”. Put shortly: as §2

Test [11] relates to CAL-27. Put plainly: Potentiation of 5 uM cisplatin-induced cytotoxicity against human CAL27 cells assessed as decrease in cell viability by measuring combination index at 1500 uM preincubated for 48 hrs followed by cisplatin treatment measured after 72 hrs by MTT assay. In kind it is functional. The conditions noted are these: in the assay text read “at 1500 nM” for “at 1500 uM”. Put shortly: as §2

The test system of test [12] is CAL-27. Put plainly: Potentiation of 5 uM cisplatin-induced cytotoxicity against human CAL27 cells assessed as decrease in cell viability by measuring combination index at 2000 uM preincubated for 48 hrs followed by cisplatin treatment measured after 72 hrs by MTT assay. The following applies: in the assay text read “at 2000 nM” for “at 2000 uM”. The format is functional. Put shortly:
as §2

The target in test [13] is T1, Histone deacetylase 1/6 (Homo sapiens) (UniProt Q13547+Q9UBN7). As to the kind of experiment: Inhibition of HDAC1/HDAC6 in human Cal27CisR cells assessed as potentiation of 1 uM cisplatin-induced cytotoxicity by measuring combination index at 900 uM preincubated for 48 hrs followed by cisplatin treatment measured after 72 hrs by MTT assay. In kind it is cell-based. Put shortly:
(§3)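 Cal27CisR cells preincubated 48 h with the HDAC inhibitor, then exposed to cisplatin for 72 h. Viability read by MTT. Combination index calculated by the Chou–Talalay method: CI > 1 antagonism, CI = 1 additive, CI < 0.9 synergism. Points with fraction affected below 0.20 are flagged. Values are the mean of three experiments.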

The target of test [14] is T1, Histone deacetylase 1/6 (Homo sapiens). As to the kind of experiment: Inhibition of HDAC1/HDAC6 in human Cal27CisR cells assessed as potentiation of 1 uM cisplatin-induced cytotoxicity by measuring combination index at 1500 uM preincubated for 48 hrs followed by cisplatin treatment measured after 72 hrs by MTT assay. The format is cell-based. A digest of the protocol:
as §3

For test [15] the target is unchanged. As to the kind of experiment: Inhibition of HDAC1/HDAC6 in human Cal27CisR cells assessed as potentiation of cisplatin-induced apoptosis at 1 uM preincubated for 48 hrs followed by cisplatin treatment for 6 hrs measured after 24 hrs by propidium iodide dye-based flow cytometry (reference value: 20.3%). The format is cell-based. Also noted: scale not given: the % may be the effect or the level left.

In test [16] the test system is CAL-27. As to the kind of experiment: Induction of apoptosis in human CAL27 cells at 0.5 uM for 48 hrs by propidium iodide dye-based flow cytometry. The format is functional, cell-based.
In test [17] the target is T1, Histone deacetylase 1/6 (Homo sapiens). Put plainly: Inhibition of HDAC1/HDAC6 in human Cal27CisR cells assessed as potentiation of 20 uM cisplatin-induced cytotoxicity by measuring combination index at 900 nM preincubated for 48 hrs followed by cisplatin treatment measured after 72 hrs by MTT assay.
Test [18] shares this target. As to the kind of experiment: Inhibition of HDAC1/HDAC6 in human Cal27CisR cells assessed as potentiation of 10 uM cisplatin-induced cytotoxicity by measuring combination index at 1500 nM preincubated for 48 hrs followed by cisplatin treatment measured after 72 hrs by MTT assay.
The target is the same in test [19]. Put plainly: Inhibition of HDAC1/HDAC6 in human Cal27CisR cells assessed as potentiation of 3.16 uM cisplatin-induced cytotoxicity by measuring combination index at 1000 nM preincubated for 48 hrs followed by cisplatin treatment measured after 72 hrs by MTT assay.
Test [20] has the same target. Put plainly: Inhibition of HDAC1/HDAC6 in human Cal27CisR cells assessed as potentiation of 3.16 uM cisplatin-induced cytotoxicity by measuring combination index at 2000 nM preincubated for 48 hrs followed by cisplatin treatment measured after 72 hrs by MTT assay.

The source made the active and inactive calls. The calls are words filed in the database; no cut-off is given here.

T1 sequence (Q13547 whole entry, looked up): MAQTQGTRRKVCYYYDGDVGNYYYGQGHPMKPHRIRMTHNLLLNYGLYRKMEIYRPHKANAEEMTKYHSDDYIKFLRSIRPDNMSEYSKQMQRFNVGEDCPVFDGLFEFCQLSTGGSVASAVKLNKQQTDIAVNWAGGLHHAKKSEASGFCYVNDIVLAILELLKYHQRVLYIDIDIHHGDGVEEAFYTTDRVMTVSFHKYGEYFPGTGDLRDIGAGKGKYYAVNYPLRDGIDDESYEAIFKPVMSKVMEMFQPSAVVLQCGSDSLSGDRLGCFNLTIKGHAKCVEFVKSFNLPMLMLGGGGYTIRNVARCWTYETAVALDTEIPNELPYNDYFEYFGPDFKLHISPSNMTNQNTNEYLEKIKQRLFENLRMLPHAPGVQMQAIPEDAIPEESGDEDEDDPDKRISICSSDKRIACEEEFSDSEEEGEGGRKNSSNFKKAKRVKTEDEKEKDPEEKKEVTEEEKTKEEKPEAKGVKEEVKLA
T1 sequence (Q9UBN7 whole entry, looked up): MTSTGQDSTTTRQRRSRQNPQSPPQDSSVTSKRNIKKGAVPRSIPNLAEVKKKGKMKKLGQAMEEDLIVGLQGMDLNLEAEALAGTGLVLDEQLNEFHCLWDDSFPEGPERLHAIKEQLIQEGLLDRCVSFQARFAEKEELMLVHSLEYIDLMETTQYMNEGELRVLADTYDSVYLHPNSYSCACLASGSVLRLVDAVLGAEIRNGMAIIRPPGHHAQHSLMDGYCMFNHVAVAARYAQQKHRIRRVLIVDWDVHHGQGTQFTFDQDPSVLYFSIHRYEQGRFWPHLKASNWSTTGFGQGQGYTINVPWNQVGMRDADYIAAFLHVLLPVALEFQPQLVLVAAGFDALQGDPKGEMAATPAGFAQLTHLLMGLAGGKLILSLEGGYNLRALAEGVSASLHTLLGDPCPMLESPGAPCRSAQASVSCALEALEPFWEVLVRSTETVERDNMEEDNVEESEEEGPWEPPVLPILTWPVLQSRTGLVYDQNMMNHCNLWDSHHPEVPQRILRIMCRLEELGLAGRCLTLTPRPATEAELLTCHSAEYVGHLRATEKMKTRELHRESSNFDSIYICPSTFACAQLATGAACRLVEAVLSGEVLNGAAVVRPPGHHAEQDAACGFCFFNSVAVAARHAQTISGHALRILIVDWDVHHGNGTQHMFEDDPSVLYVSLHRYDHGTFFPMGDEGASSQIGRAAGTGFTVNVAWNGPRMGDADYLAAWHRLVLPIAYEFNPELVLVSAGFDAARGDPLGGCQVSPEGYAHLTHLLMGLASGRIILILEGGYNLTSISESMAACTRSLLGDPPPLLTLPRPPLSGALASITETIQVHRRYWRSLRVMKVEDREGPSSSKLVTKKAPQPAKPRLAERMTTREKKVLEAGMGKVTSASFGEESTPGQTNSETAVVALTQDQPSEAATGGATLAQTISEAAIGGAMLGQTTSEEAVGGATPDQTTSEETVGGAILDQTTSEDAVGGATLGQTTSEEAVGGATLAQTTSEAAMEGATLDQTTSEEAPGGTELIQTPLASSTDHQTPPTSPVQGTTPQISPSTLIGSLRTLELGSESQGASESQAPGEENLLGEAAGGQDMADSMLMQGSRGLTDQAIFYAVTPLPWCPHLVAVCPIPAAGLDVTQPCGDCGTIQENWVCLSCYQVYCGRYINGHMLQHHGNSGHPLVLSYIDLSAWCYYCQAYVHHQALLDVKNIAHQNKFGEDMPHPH

Consider `COc1cc(NC(=O)NOCCCCCC(=O)NO)c2nc(OC)cc(C)c2c1`, for which the Activity in the test on CAL-27 [1] was determined as 33.3%.
As to `COc1cc(NC(=O)NOCCCCCC(=O)NO)c2ncccc2c1`, the CI was 0.77 in the test with CAL-27 [2]; 0.6 in the test with CAL-27 [3]; 0.67 in the test on CAL-27 [4]; 0.74 with CAL-27 [5]; 0.86 in the test with CAL-27 [6]; 0.75 in the test with CAL-27 [7]. Further, the CI in the test on CAL-27 [8] was 0.4; in the test with CAL-27 [9] it was 0.6; with CAL-27 [10], 0.37; with CAL-27 [11], 0.55; in the test on CAL-27 [12] it was 0.66; in test [13] it was less than 0.2. The CI in test [14] is 1; in test [17], 0.49; in test [18] it was 0.51; in test [19], 0.63; in [20], 0.6. The Activity in test [15] was 56.3%. Further, in the test with CAL-27 [16], the result was inactive.

The values are drawn from ChEMBL document CHEMBL4014350, “Alkoxyurea-Based Histone Deacetylase Inhibitors Increase Cisplatin Potency in Chemoresistant Cancer Cell Lines” (J Med Chem, 2017).
